Sampled rows, rich in hits. Any-hit rate of the full collection: about 3.8%.
Beta2AR agonist: activates human beta-2 adrenergic receptor causing internalization; Am2.2-beta2AR cells, FAP receptor internalization, flow cytometry; response, % (no concentration beside the values); 340,000 tested, 0.43% active;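 active = response above a set limit, near 3 SD of response in nonfluorescent compounds, cut at about 42% in these data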
Target sequence (P07550 whole entry, looked up): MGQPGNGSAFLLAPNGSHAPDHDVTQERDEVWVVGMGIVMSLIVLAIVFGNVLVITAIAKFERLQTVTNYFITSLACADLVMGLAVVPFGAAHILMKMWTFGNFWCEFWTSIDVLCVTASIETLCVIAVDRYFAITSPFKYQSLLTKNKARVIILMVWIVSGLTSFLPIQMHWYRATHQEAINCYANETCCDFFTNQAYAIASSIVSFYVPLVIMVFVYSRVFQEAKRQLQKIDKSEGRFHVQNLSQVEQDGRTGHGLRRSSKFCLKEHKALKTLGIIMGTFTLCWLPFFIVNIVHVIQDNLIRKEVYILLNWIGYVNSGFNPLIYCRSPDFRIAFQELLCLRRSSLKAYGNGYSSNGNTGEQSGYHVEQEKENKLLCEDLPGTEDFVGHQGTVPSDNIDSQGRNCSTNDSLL
T cell HTS: modulates CD8 T cell binding to vesicles; 2C CD8+ T cell-vesicle binding, flow cytometry; active compounds read low; response (vesicle binding), % at 7 µM; 330,000 tested, 0.068% active;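 active = response, share of CD8 T cells binding vesicles, and their 90th percentile fluorescence all below set limits, cut at about 80% in these data, passing the limit was not always enough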;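 note: values below 100% mean blocked vesicle binding to the CD8+ T cells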
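Material: 2C TCR transgenic mouse naive CD8+ T cells, MACS-purified. Also added: QL9-charged Drosophila Ld/ICAM-1/B7-1 vesicles. Timing: binding 1.5 h at 37 °C. Measured by: high-throughput flow cytometry with anti-B7-1 and anti-CD8 staining. Read-out: percent CD8+ FL2 mean versus row control. Controls: Unloaded micro-vesicles (low), QL9 vesicles with 0.7% DMSO (high).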
MPTP block: permeability transition pore inhibition | 360,000 tested, 1.4% active | isolated mouse mitochondria, Ca2+ swelling absorbance, 30 min | inhibition, % at 10 µM;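 active = inhibition of 50% or more, scaled per plate between neutral and stimulator controls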;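 note: 0% = DMSO wells given calcium and 100% = 1 mM EGTA wells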
rCAG RNA binder: r(CAG) repeat RNA binding | TO-PRO-1 dye displacement fluorescence | inhibition, % at 3 µM | 370,000 tested, 1.3% active | AID 651821;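 active = inhibition above the plate cutoff, the mean of all test compounds on that plate plus 3 SD, cut at about 35% in these data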;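 note: 0% = DMSO alone and 100% = 100 µM mitoxantrone as full dye displacement; higher means more dye released from RNA so lower well fluorescence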
Granule exo inh: blocks lytic granule exocytosis | inhibition, % at 10 µM | AID 651702 | 360,000 tested, 0.66% active | TALL-104 LAMP-1 surface exposure, flow cytometry; cells stimulated with thapsigargin and PMA;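 active = inhibition above about 55%, limit read from the data; inconclusive = no clear call, values can overlap the other calls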
V-ATPase pH: alters yeast V-ATPase proton transport | response, % at 10 µM | 350,000 tested, 0.37% active | S. cerevisiae, pHLuorin cytosolic pH fluorescence; in the data active = response mostly above about 7.3%, no sharp cut-off; inactive = mostly below about 5.4%; note: actives read high
MPTP counter: Rhodamine 123 counter-screen of mitochondrial pore hits; shares compounds with MPTP block; inhibition, % at 10 µM; 5,000 tested, 78% active; isolated mitochondria, membrane potential, Rhodamine 123 fluorescence; in the data active = inhibition above about 22%;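 note: 0% = DMSO vehicle and 100% = positive control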
MPTP swell DR: dose response confirmation of mitochondrial permeability transition pore inhibitors | shares compounds with MPTP block | isolated mitochondria swelling, absorbance | IC50, µM | 780 tested, 58% active | AID 651561; in the data active = IC50 below about 20 µM
MPTP counter DR: MPTP inhibitor counter-screen activity, dose response; shares compounds with MPTP block; isolated mitochondria counterscreen, fluorescence read-out; IC50, µM; 780 tested, 49% active; AID 651564; in the data active = IC50 below about 80 µM
* marks the source's active call; other numbers are inactive results; i = inactive; ? = inconclusive; . = not tested or not shown.

SMILES	Beta2AR agonist	T cell HTS	MPTP block	rCAG RNA binder	Granule exo inh	V-ATPase pH	MPTP counter	others
COc1ccc(CCNC(=O)c2cc(-c3ccc(Cl)c(Cl)c3)oc2C)cc1	1.7	0.0	91.4*	5.0	7.4	4.4	90.9*
O=S(=O)(c1ccc(NC(=S)NN=Cc2ccccc2O)cc1)N1CCCCC1	4.5	.	98.9*	28.3	27.8	-3.5	81.3*
C=CCN1C(=O)S/C(=C/c2ccc(Sc3nc4ccccc4[nH]3)o2)C1=O	-9.5	466.0	90.8*	6.5	8.3	-1.0	88.0*
O=C(COC(=O)C12CC3CC(CC(C3)C1)C2)Nc1nc2c(F)c(F)c(F)cc2s1	2.7	i	70.4*	5.3	-0.3	-0.4	40.2*
CC(CCN1CCC(C(O)(c2ccccc2)c2ccccc2)CC1)Oc1ccccc1C#N (configuration not stated)	.	.	.	1.9	.	.	.
O=[N+]([O-])c1ccc(N/N=C/c2sc(N3CCOCC3)nc2-c2ccccc2)c(S(=O)(=O)Nc2ccc(Cl)cc2)c1	-639.3	.	86.5*	11.1	2.9	-5.1	76.0*
CCOC(=O)[C@]12CCCCC/C=C\1N(Cc1ccc(OC)cc1)C(=O)[C@H]2CC(=O)NCc1cccs1	.	.	.	0.8	.	.	.
C[C@@H]1ON(C)[C@H]2C[C@H]3c4cc(N5CCN(C)CC5)ccc4CCN3C[C@@H]12	.	.	.	2.8	.	.	.
O=C(NC1CCCCN(Cc2cccc(Cl)c2)C1=O)c1ccccc1 (configuration not stated)	.	.	.	-1.7	.	.	.
O=S(=O)(c1ccccc1)c1nc(Nc2cccc(O)c2)sc1Cl	9.9	167.7	54.0*	8.8	1.9	-0.8	39.4*
O=C(Nc1nc(Cc2ccccc2)c(-c2ccccc2)n1Cc1ccccc1)c1ccccc1	.	.	.	9.1	.	.	.
S=C(NCC1CCCCC1)Nc1ccc(Oc2ccccc2)cc1	-12.4	202.1	86.3*	3.1	-0.3	0.4	86.2*
COc1ccc(NC(=O)N(CCc2c(C)[nH]c3ccccc23)Cc2cccs2)cc1OC	.	.	.	4.4	.	.	.
O=C(/C=C/c1ccc(Cl)cc1Cl)NCCSCc1ccccc1	-15.6	341.7	92.4*	-1.2	-4.1	1.6	82.2*
COc1ccc(CCNC(=O)c2cc3c(=O)n4ccccc4nc3n(CCCN3CCOCC3)c2=N)cc1	13.3	368.1	-0.8	6.2	1.2	-2.3	.
COc1cc(/C=C2\SC(=O)N(CCN)C2=O)ccc1OS(=O)(=O)c1cc(C)ccc1C	23.3	.	81.9*	23.9	72.7*	-2.1	-23.5	MPTP swell DR=7.45*;MPTP counter DR=29.1*
C#CCNC(=O)C[C@H]1C[C@@]2(C(=O)OC)C(=C[C@H](C(C)(C)C)O[C@@H]2C)N(Cc2ccco2)C1=O	.	.	.	-2.2	.	.	.
COC(=O)C1CN(Cc2cn(CCC3OCCO3)nn2)CCS(=O)(=O)N1Cc1ccc(OC)cc1 (configuration not stated)	.	.	.	-1.1	.	.	.
O=C1c2cc(Br)ccc2N(Cc2ccc(Br)cc2)S(=O)(=O)C1c1cc(Cl)c(Cl)cc1[N+](=O)[O-] (configuration not stated)	11.4	314.5	66.2*	.	-4.8	0.8	18.0
Cc1ccc(-c2nnc(Nc3ccc4c(c3)OCO4)c3ccccc23)cc1S(N)(=O)=O	0.2	374.3	56.5*	4.4	0.6	6.4	-6.9	MPTP swell DR=>100;MPTP counter DR=>80
S=C(Nc1ccccc1)Nc1ccc(OCc2ccc(Cl)cc2Cl)cc1	10.1	419.3	84.8*	5.2	-1.2	7.5	88.7*
COC(=O)[C@]12C[C@H](CC(=O)N3CCCC3)C(=O)N(Cc3ccco3)C1=C[C@H](C1CCCC1)O[C@@H]2C	.	.	.	-3.5	.	.	.
CC1CCCN(c2nc(-c3cccnc3)nc3scc(-c4ccccc4)c23)C1 (configuration not stated)	2.6	241.0	73.1*	4.3	38.1	-3.0	-2.2	MPTP swell DR=6.95*;MPTP counter DR=>80
CCc1ccc(C2C(C#N)=C(N)SC(N)=C2C#N)s1	-1.2	522.5	77.4*	.	-1.0	2.5	56.0*
N#C/C(=C/c1ccc(N2CCCC2)c([N+](=O)[O-])c1)c1nc2ccccc2[nH]1	82.5*	489.1	53.1*	0.7	-0.8	4.3	34.7*
SMILES	Beta2AR agonist	T cell HTS	MPTP block	rCAG RNA binder	Granule exo inh	V-ATPase pH	MPTP counter	others
S=C(NCCSCc1c(Cl)cccc1Cl)Nc1ccccc1	-1.3	160.1	79.3*	2.1	-1.5	-5.3	86.2*
CC1=C(Sc2nc3ccccc3[nH]2)C(=O)NC(C)(C)C1	-5.6	151.4	-1.3	-4.4	-2.1	4.8	.
CC(C)C[C@H](N)c1cn([C@@H](Cc2cc3ccccc3[nH]2)C(=O)N2CCNCC2)nn1	-4.7	166.4	92.1*	8.4	-2.9	-3.0	-11.6	MPTP swell DR=4.87*;MPTP counter DR=>80
CN1CCC(=C2c3ccccc3Sc3ccccc32)CC1	24.9	.	92.0*	-1.5	3.8	1.7	-9.2	MPTP swell DR=7.26*;MPTP counter DR=>80
CCCCNS(=O)(=O)c1ccc(NC(=O)C(Sc2ccccc2)c2ccccc2)cc1 (configuration not stated)	19.8	697.9	76.5*	11.5	8.8	0.0	67.8*
CN1CCN(C(=O)c2cc3c(c(-c4cccc(-c5cc6ccccc6o5)c4)n2)[C@H](CCO)N(S(=O)C(C)(C)C)C3)CC1 (some centres not stated)	.	.	0.0	2.8	4.2	.	.
Cc1ccc(SCC(=O)Nc2cccc(-c3nnc(-c4ccco4)o3)c2)cc1	1.7	246.8	0.6	10.2	9.0	-2.9	.
CCOC(=O)N1CCN(CCC(=O)c2ccc(OC)cc2)CC1	2.0	76.9	-0.3	-3.4	14.0	-0.1	.
N=c1n(CC(=O)O)c2ccccc2n1Cc1ccccc1Cl	2.7	107.5	-1.1	2.6	-1.9	-0.4	.
CN(C)c1cc[n+](CC(=O)Nc2ccc(Oc3ccccc3)cc2)cc1	-6.9	404.8	70.4*	7.6	4.3	-2.8	55.8*
O=C(NCCc1c[nH]c2ccccc12)OCc1cn(Cc2ccc(F)cc2F)nn1	.	.	.	1.7	.	.	.
CCOC(=O)c1sc(NC(=O)CSc2ccccn2)c(C#N)c1C	-2.7	624.5	3.0	-1.7	-3.9	3.7	.
C[C@@H]1CN(c2ccc(N3CCN(C(=O)OC(C)(C)C)C[C@H]3C)cc2C#N)CCN1Cc1ccccc1	.	.	.	5.2	.	.	.
COC(=O)[C@H](C(C)C)N1Cc2nnn(Cc3ccccc3)c2C=CS1(=O)=O	.	.	.	4.0	.	.	.
O=C(CSc1nc2ccccc2nc1N1CCOCC1)NCc1ccc(Cl)cc1Cl	.	.	.	2.3	.	.	.
CCCCOc1nc2ccccc2nc1C(C#N)S(=O)(=O)c1ccccc1 (configuration not stated)	13.8	304.7	51.2*	13.3	3.2	-2.0	77.9*
CCCCN1C[C@@H](COCc2ccccc2)Oc2cccc(F)c2S1(=O)=O	.	.	.	0.5	.	.	.

From PubChem BioAssay
